Data on one compound can be found in ChEMBL document CHEMBL3856284, “Discovery, design and synthesis of 6H-anthra[1,9-cd]isoxazol-6-one scaffold as G9a inhibitor through a combination of shape-based virtual screening and structure-based molecular modification” (Bioorg Med Chem, 2016).

Series [1] relates to MCF7. In words: Induction of phenotypic changes in human MCF7 cells assessed as membrane blebbing at 4 uM after 24 hrs by inverted light microscopic method. Format: functional, cell-based. An outline of the steps:
(§1)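 MCF-7 cells were incubated 24 h with 2, 4 or 8 µM compound, with an untreated group as control. Cell morphology (distortion, blebbing, shrinkage, rounding, necrosis) was examined under an inverted light microscope at ×200.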

Series [2] has as its system Mus musculus. The series can be described thus: Half life in mouse at 10 mg/kg, po after 5 mins to 24 hrs by LC-MS/MS analysis. The settings on record: in vivo.
In series [3] the test system is MCF7. In words: Induction of apoptosis in human MCF7 cells assessed as appearance of apoptotic bodies after 24 hrs by Hoechst 33258 staining-based fluorescence microscopy. Format: functional, cell-based.
In series [4] the test system is MCF7. In words: Induction of phenotypic changes in human MCF7 cells assessed as distortion at 4 uM after 24 hrs by inverted light microscopic method. Format: functional, cell-based. The essentials:
as §1

For series [5], the system named is Mus musculus. In words: AUC in mouse at 10 mg/kg, iv after 2 mins to 24 hrs by LC-MS/MS analysis. The settings on record: in vivo.
In series [6] the test system is Mus musculus. In words: Clearance in mouse at 10 mg/kg, po after 5 mins to 24 hrs by LC-MS/MS analysis. The settings on record: in vivo.
Series [7] has as its system MCF7. In words: Induction of apoptosis in human MCF7 cells assessed as viable cells at 4 uM after 48 hrs by annexin V staining-based flow cytometric analysis (reference value: 82.85%). Format: functional. The settings on record: MCF7, 48 h, read-out: Activity.
In series [8] the target is T1, Histone-lysine N-methyltransferase EHMT2 (Homo sapiens) (UniProt Q96KQ7).
T1 sequence (whole entry): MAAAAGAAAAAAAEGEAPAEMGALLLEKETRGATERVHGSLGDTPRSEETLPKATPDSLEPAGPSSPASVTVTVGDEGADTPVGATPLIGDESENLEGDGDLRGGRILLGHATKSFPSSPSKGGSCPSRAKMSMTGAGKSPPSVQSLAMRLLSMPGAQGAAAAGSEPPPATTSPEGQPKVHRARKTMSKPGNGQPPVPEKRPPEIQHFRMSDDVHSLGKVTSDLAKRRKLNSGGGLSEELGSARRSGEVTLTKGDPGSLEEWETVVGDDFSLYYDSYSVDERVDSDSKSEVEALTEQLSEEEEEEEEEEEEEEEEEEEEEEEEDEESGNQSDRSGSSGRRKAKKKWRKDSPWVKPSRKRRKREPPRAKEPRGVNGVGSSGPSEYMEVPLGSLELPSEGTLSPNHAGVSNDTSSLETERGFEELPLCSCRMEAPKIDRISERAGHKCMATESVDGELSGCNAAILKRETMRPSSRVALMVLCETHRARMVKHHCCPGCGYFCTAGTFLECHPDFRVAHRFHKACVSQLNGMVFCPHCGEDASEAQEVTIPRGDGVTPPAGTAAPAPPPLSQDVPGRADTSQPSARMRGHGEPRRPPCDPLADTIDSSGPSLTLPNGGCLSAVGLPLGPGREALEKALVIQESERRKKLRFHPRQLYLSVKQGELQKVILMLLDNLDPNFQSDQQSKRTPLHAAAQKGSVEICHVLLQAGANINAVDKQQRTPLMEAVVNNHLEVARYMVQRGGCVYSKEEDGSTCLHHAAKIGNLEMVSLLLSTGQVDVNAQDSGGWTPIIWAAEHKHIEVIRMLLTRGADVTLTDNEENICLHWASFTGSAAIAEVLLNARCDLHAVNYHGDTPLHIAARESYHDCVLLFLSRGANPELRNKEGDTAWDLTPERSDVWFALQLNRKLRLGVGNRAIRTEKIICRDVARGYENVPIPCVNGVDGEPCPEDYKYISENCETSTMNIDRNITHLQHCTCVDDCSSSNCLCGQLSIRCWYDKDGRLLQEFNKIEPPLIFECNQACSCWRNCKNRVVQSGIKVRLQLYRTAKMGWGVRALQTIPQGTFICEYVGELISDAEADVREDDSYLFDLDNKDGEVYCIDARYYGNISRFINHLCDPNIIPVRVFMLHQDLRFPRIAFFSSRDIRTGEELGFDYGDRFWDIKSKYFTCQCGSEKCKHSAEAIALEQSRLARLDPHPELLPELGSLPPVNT
The series can be described thus: Inhibition of G9a in human MCF7 cells assessed as decrease in trimethylation level of H3K9 after 48 hrs by Western blot method. Format: cell-based.

For series [9], the system named is MCF7. The series can be described thus: Induction of phenotypic changes in human MCF7 cells assessed as round in shape at 8 uM after 24 hrs by inverted light microscopic method. Format: functional, cell-based. The essentials: as §1
A short description of series [10]: Antiproliferative activity against human HepG2 cells assessed as inhibition of cell viability after 72 hrs by MTT assay. The settings on record: HepG2, 72 h. Format: functional, cell-based. (In general: Tetrazolium dyes change colour on reduction, which living cells bring about.)
Series [11] has as its system MCF7. The series can be described thus: Induction of phenotypic changes in human MCF7 cells at 2 uM after 24 hrs by inverted light microscopic method. Format: functional, cell-based. The essentials: as §1
Series [12] relates to MCF7. The series can be described thus: Induction of apoptosis in human MCF7 cells assessed as necrotic cells at 2 uM after 48 hrs by annexin V staining-based flow cytometric analysis (reference value: 5.65%). Format: functional. Background: Flow cytometry measures light scatter and fluorescence of single cells or particles in a stream.
For series [13], the system named is MCF7. The series can be described thus: Induction of apoptosis in human MCF7 cells assessed as late apoptotic cells at 4 uM after 48 hrs by annexin V staining-based flow cytometric analysis (reference value: 11%). Format: functional.
For series [14], the system named is MCF7. In words: Induction of apoptosis in human MCF7 cells assessed as viable cells at 2 uM after 48 hrs by annexin V staining-based flow cytometric analysis (reference value: 82.85%). Format: functional. The settings on record: MCF7, 48 h, read-out: Activity.
Series [15] has as its system MCF7. In words: Induction of apoptosis in human MCF7 cells assessed as early apoptotic cells at 8 uM after 48 hrs by annexin V staining-based flow cytometric analysis (reference value: 0.5%). Format: functional.
The subject of series [16] is MCF7. The series can be described thus: Induction of apoptosis in human MCF7 cells assessed as early apoptotic cells at 2 uM after 48 hrs by annexin V staining-based flow cytometric analysis (reference value: 0.5%). Format: functional.
The test system of series [17] is MCF7. In words: Induction of phenotypic changes in human MCF7 cells assessed as shrinkage at 4 uM after 24 hrs by inverted light microscopic method. Format: functional, cell-based. An outline of the steps:
as §1

The subject of series [18] is Mus musculus. In words: Cmax in mouse at 10 mg/kg, po after 5 mins to 24 hrs by LC-MS/MS analysis. The settings on record: in vivo.
Series [19] relates to Mus musculus. In words: Clearance in mouse at 10 mg/kg, iv after 2 mins to 24 hrs by LC-MS/MS analysis. The settings on record: in vivo.
Series [20] deals with Mus musculus. The series can be described thus: AUC in mouse at 10 mg/kg, po after 5 mins to 24 hrs by LC-MS/MS analysis. The settings on record: in vivo.
Series [21] concerns Mus musculus. The series can be described thus: Tmax in mouse at 10 mg/kg, po after 5 mins to 24 hrs by LC-MS/MS analysis. The settings on record: in vivo.
The target of series [22] is T1, Histone-lysine N-methyltransferase EHMT2 (Homo sapiens). In words: Inhibition of G9a in human MCF7 cells assessed as decrease in dimethylation level of H3K9 at […] after 48 hrs by Western blot method. Format: cell-based. (In general: Immunoblotting shows a protein as a band on a membrane.)
Series [23] relates to MCF7. In words: Induction of apoptosis in human MCF7 cells assessed as viable cells at 8 uM after 48 hrs by annexin V staining-based flow cytometric analysis (reference value: 82.85%). Format: functional. The settings on record: MCF7, 48 h, read-out: Activity.

Structures are written as SMILES. Calls of active or inactive are those of the source.

Usually half-life stands for the time needed for the level to fall by half in the phase considered. Read a low half-life as rapid decline. As usually defined, the AUC is the area under the concentration-time curve, a measure of exposure. Lower therefore signals less exposure. Usually CL/F stands for clearance divided by bioavailability, as obtained after extravascular dosing. A word on the IC50: it is the concentration at which inhibition is half-maximal. One may read the Cmax as the maximum level reached in the sampled fluid or tissue. By clearance is commonly meant a measure of how efficiently the substance is removed, as volume per time. As usually defined, the Tmax is the time at which the peak concentration occurs. For the compound `O=C1c2ccccc2-c2onc3c(N4CCCCC4)cc(NCCN4CCCC4)c1c23`, the result in the series with MCF7 [1], with MCF7 [4], in the series with MCF7 [9], with MCF7 [11] and in the series on MCF7 [17] was Active. The compound further gave a half-life in the series on Mus musculus [2] of 240 min. The Activity result with MCF7 [3] is “Dose-dependent effect”; in the series on MCF7 [12] it was 3.2%; in the series with MCF7 [13], 26.05%; with MCF7 [15], 2.75%; with MCF7 [16], 0.3%. For the same compound, the area under the curve (AUC) in the series on Mus musculus [5] is 1300 ng·h/mL; in the series on Mus musculus [20], 724 ng·h/mL. For the same compound, the CL/F in the series with Mus musculus [6] was 253 mL/min/kg. Further, the viability at 4 µM with MCF7 [7] was found to be 70%. In addition, the inhibition result in series [8] was “Dose-dependent effect”. Also, the IC50 in series [10] came to 7.93 µM. Moreover, the viability at 2 µM in the series on MCF7 [14] is 78.2%. In the series with Mus musculus [18], this compound gave a Cmax of 70.7 ng/mL. For the same compound, in the series on Mus musculus [19], the clearance was 135 mL/min/kg. Moreover, the Tmax with Mus musculus [21] is 6.7 h. Also, the inhibition result in [22] was “Active”. Moreover, in the series with MCF7 [23], the viability at 8 µM came to 66.5%.
